This is a sample that favours compounds with a hit; in the whole collection about 3.8% have one here.
Lipid droplet = inhibitors of hepatocyte lipid droplet formation, primary screen, imaging, high-throughput imaging, BODIPY stain. AML12 mouse hepatocytes, oleate lipid droplets. hit rate 0.4% among 240,000. inhibition, % at 6.5 µM;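 active means lipid droplet intensity inhibited by at least 50%, with more than 500 cells counted; inconclusive means wells with under 300 cells, treated as cytotoxic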
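Test system: AML12 mouse liver cells; schedule: overnight exposure; technique: high-content imaging of BODIPY-stained droplets and DAPI nuclei; read-out: % inhibition of corrected integrated BODIPY droplet signal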
HSF1 activator = HSF-1 activators, primary screen, NIH3T3-HGL cells, MG132 stress, luminescence, single point | hit rate 1.7% among 300,000 | AID 504408, 2011 | activation, % at 9 µM | NIH3T3-HGL HSF-1 luciferase reporter, 8 h; 100% = twice DMSO control signal;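 active means mean replicate activation of at least 50% with a set share of replicates each reaching 50%; inconclusive means only one of those two conditions met; inactive means mean below 50% and too few replicates reaching it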;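 further: 0% = median of the neutral control wells and 100% = twice that signal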
HSF1 inhib = HSF1 inhibitors in luciferase reporter cells, primary screen, cell-based, NIH3T3, luminescence. NIH3T3-HGL HSE-luciferase, MG132-induced, luminescence 8 h; hits give low values. activity change, negative = inhibition, % at 7.5 µM (by protocol). hit rate 0.77% among 300,000. AID 2098, 2009;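 active means more than half of replicate wells show activity change below -50%, luminescence cut by over half; inconclusive means some wells, but at most half, below -50%; inactive means no replicate well below -50%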;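 further: luciferase reports HSF-1 transcriptional activity via heat shock element; 0% = median of DMSO wells and -100% = zero luminescence signal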
HCV NS3 hel inh = inhibitors of HCV NS3 helicase, primary screen, biochemical, Cy5 molecular beacon fluorescence; AID 1800, 2009; inhibition, % at 10.9 µM; Hepatitis C virus NS3 helicase; NS3 helicase DNA unwinding; hit rate 0.56% among 290,000;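 active means inhibition above the mean of all tested compounds plus 3 SD, set per campaign, cut at about 35% in these data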;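 further: 0% = DMSO wells and 100% = thioflavine S control wells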
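Test system: hepatitis C virus NS3 helicase domain fragment enzyme. Also added: annealed dual-labelled DNA beacon duplex, ATP-started. Timing: 60 min unwinding reaction at 25 °C after ATP addition. Technique: Cy5 fluorescence. Measure: % inhibition of unwinding.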
HSP90 refold inh = HSP90 inhibitors, primary screen, cell lysate, luminescence; Heat shock protein HSP 90 (rabbit reticulocyte lysate; luciferase refolding); Rabbit reticulocyte lysate, luciferase refolding luminescence, 3 h; inhibition, % at 5.6 µM; hit rate 0.91% among 290,000;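 active means inhibition above the screen-wide mean plus 3 SD, computed separately per campaign, cut at about 16% in these data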;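 further: 0% = DMSO wells and 100% = 60 µM geldanamycin wells; inhibitors lower the luminescence because luciferase stays unfolded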
Hep lipid conf = hepatocyte lipid droplet accumulation inhibitors, confirmation, imaging, AML12 mouse hepatocytes, single concentration, high-content; shares compounds with Lipid droplet; BODIPY lipid droplet imaging; droplets induced with 100 µM oleic acid; inhibition, % at 5.2 µM; hit rate 65% among 870; AID 463183, 2010;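 active means inhibition of lipid droplet metric at least 50%, with more than 300 cells in each of four replicates; inconclusive means wells under 300 cells, flagged as toxic or low count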;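 further: plate controls were DMSO with oleic acid for no effect and 5 µM Triacsin-C for full effect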
AML12 cytotox = AML12 hepatocyte cytotoxicity, counter-screen for hepatic lipid droplet formation project, imaging, DAPI nuclear morphology imaging; AML12 mouse hepatocytes; hits give high values; cells fed 100 µM oleate overnight; AID 463200, 2010; hit rate 3% among 870; z-score at 5 µM; shares compounds with Lipid droplet; in the data active means z-score above about 6.3;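 further: compound exposure lasted overnight at 37 °C before fixation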
AML12 tox ATP = AML12 hepatocyte cytotoxicity, confirmation, cytotoxicity control for hepatic lipid droplet formation project, cell-based, single concentration | shares compounds with Lipid droplet | AML12 mouse hepatocyte viability, ATP luminescence; cells loaded with 100 µM oleic acid | cytotoxicity, % at 50 µM | 530 tested, under 10 active | AID 463219, 2010;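 active means cytotoxicity above 50% in each of four replicates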;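 further: compound exposure lasted overnight at 37 °C before the ATP read; 0% = DMSO-treated cells and 100% = wells with no cells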
HSP90 confirm = HSP90 inhibitors, confirmation, cell lysate, luminescence. shares compounds with HSP90 refold inh. rabbit reticulocyte lysate, luciferase refolding luminescence, 3 h. inhibition, % at 5.9 µM. hit rate 64% among 2,300. AID 1846, 2009; in the data active means inhibition above about 18%;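 further: 0% = vehicle wells and 100% = reference inhibitor wells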
FLuc counter = firefly luciferase inhibitors, HSP90 counter-screen, confirmation, artefact control for HSP90 inhibitor project, biochemical, luminescence, triplicate; shares compounds with HSP90 refold inh; inhibition, % at 5.9 µM; AID 1847, 2009; purified native firefly luciferase; hit rate 48% among 2,300;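 active means inhibition above the mean inhibition of all tested sample wells plus 3 SD, cut at about 10% in these data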;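 further: 0% = DMSO with luciferase and 100% = wells lacking luciferase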
Target sequence (P08659 whole entry, looked up): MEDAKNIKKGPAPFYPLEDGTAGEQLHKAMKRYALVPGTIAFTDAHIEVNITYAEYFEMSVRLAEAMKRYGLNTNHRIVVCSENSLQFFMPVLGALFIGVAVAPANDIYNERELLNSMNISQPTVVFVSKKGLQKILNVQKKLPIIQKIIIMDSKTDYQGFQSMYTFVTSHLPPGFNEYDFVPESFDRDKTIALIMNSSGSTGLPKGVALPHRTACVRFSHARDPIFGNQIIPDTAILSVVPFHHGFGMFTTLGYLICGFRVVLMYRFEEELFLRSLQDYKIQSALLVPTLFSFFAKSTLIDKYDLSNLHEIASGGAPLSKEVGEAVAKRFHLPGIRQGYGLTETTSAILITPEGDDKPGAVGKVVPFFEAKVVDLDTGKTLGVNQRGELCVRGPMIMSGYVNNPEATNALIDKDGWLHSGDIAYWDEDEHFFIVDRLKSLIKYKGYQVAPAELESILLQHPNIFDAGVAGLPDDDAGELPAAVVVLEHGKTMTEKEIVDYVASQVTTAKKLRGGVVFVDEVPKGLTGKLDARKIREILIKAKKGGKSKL
Active calls of the source: *; ? = inconclusive; nt = no result shown.

SMILES | Lipid droplet | HSF1 activator | HSF1 inhib | HCV NS3 hel inh | HSP90 refold inh | Hep lipid conf | AML12 cytotox | HSP90 confirm | FLuc counter | others
CCCOc1ccc(CNC(=O)c2ccc3nc(N4CCOCC4)sc3c2)cc1 | 54* | 10 | -8 | -2 | 2 | 99* | -0.65 | nt | nt | AML12 tox ATP=12
CN(C)c1ccc(N=Nc2ccccc2Br)cc1 | 67* | -11 | -9 | 5 | 52* | 113* | 0.039 | 65* | 54* | AML12 tox ATP=81*
CCN(Cc1nc(-c2ccccc2)no1)C(=O)c1ccco1 | -3 | 2 | 6 | 6 | -1 | nt | nt | nt | nt
Cc1cccc(C)c1NS(=O)(=O)c1ccc2c(c1)C(=O)c1ccccc1C2=O | 17 | 27 | -1 | 6 | 1 | nt | nt | nt | nt
Cc1cccc2cc(C(c3nnnn3C(C)(C)C)N(Cc3ccco3)CC3CCCO3)c(=O)[nH]c12 (centres undefined) | nt | 7 | -8 | 6 | 1 | nt | nt | nt | nt
COc1cccc(C(=O)Nc2ccccc2)c1 | nt | 30 | 3 | 4 | 0 | nt | nt | nt | nt
Cc1ccc(C(=O)Nc2ccccc2C(=O)NCc2cccnc2)cc1 | 51* | 18 | 3 | -5 | 3 | 96* | -0.97 | nt | nt | AML12 tox ATP=22
Cc1ccccc1Sc1ccc(N)cn1 | nt | -7 | -3 | nt | nt | nt | nt | nt | nt
CC(=O)c1cccc(Nc2ncnc3ccc(Br)cc23)c1 | -2 | -16 | -13 | 8 | 2 | nt | nt | nt | nt
COc1ccc(-n2ncc3c(NC(C)C)ncnc32)cc1 | nt | 2 | 4 | -8 | 17* | nt | nt | 43* | 31*
CC(SCc1nc2sc3c(c2c(=O)[nH]1)CCCC3)C(=O)Nc1ccccn1 (centres undefined) | nt | -2 | 4 | nt | nt | nt | nt | nt | nt
Cc1cc(NC(=O)CSc2nc3ccccc3cc2C#N)no1 | 16 | ? | 23 | -6 | -5 | nt | nt | nt | nt
CCOC(=O)[C@@H]1[C@H]2COc3ccc(Br)cc3[C@H]2N2C(=O)N(c3cccc(Cl)c3)C(=O)[C@]12C | 6 | 22 | 12 | -28 | 6 | nt | nt | nt | nt
Cc1ccc(Nc2nc(-c3sc(NC(=O)c4ccc([N+](=O)[O-])cc4)nc3C)cs2)cc1 | nt | -18 | -14 | 4 | 81* | nt | nt | 45* | -10
COc1ccc(C(=O)O/N=C(\N)c2ccccn2)cc1 | 66* | -78 | -75* | 3 | 80* | 20 | -0.24 | 86* | 92*
COc1ccc(NC(=S)N(CCO)Cc2ccccc2)cc1 | 6 | 2 | 6 | 7 | 0 | nt | nt | nt | nt
O=C(O)c1ccc(N/N=C/C(Br)=C/c2ccccc2)cc1 | 30 | 30 | 11 | 18 | 24* | nt | nt | 50* | 35*
CC1=CC2=NC(=O)/C(=C\c3cccn3CCOc3cccc(C)c3)C(=N)N2O1 | -16 | -11 | -2 | 2 | -1 | nt | nt | nt | nt
Cc1cccc(NC(=O)NCCN2CCCCC2)c1 | -2 | -2 | -11 | -8 | 25* | nt | nt | -9 | -12
COc1ccc(NC(=O)c2ccc(Cl)c(NC(=O)c3ccncc3)c2)cc1 | 3 | -14 | -12 | 1 | 2 | nt | nt | nt | nt
CC1CCCC(C)N1C(=O)CSc1nnc(-c2c[nH]c3ccccc23)o1 (centres undefined) | nt | 34 | 11 | -3 | -4 | nt | nt | nt | nt
COc1ccc(OCCNc2cc(Cl)ccc2[N+](=O)[O-])cc1 | ? | -5 | 1 | -7 | 3 | nt | nt | nt | nt
Cc1c(NC(=O)c2ccc(NC(=O)C3CC3)cc2)cccc1C(=O)O | -3 | -18 | -3 | 2 | 24* | nt | nt | 20* | -16
CC(C)c1ccc(NC(=S)Nc2cccc3ccccc23)cc1 | -32 | -72 | -68* | -3 | 21* | nt | nt | 19* | -21
COc1ccc(CCNc2nc(-c3sc(N)nc3C)cs2)cc1OC | -1 | -7 | -5 | 0 | 29* | nt | nt | 5 | -5
SMILES | Lipid droplet | HSF1 activator | HSF1 inhib | HCV NS3 hel inh | HSP90 refold inh | Hep lipid conf | AML12 cytotox | HSP90 confirm | FLuc counter | others
C/C(=N\NC(=O)CCC(=O)NCc1ccccc1)c1ccco1 | -1 | nt | nt | 4 | 2 | nt | nt | nt | nt
CN(C)c1ccc(/C=C/C=C2/SC(=S)N(c3ccccc3)C2=O)cc1 | nt | -24 | -22 | 6 | 34* | nt | nt | 21* | 12*
CC(=O)Oc1ccc(C(=O)O)cc1OC(C)=O | nt | -26 | -8 | -2 | -4 | nt | nt | nt | nt
COc1ccc(C(=O)OC(C)C(=O)Nc2cc(C(F)(F)F)ccc2Cl)c(OC)c1OC (centres undefined) | 80* | 29 | 5 | 1 | -1 | 107* | -0.28 | nt | nt | AML12 tox ATP=0
CC(=O)C1=C(C)NC(SCSc2ccccc2)=C(C#N)C1c1cccnc1 (centres undefined) | 59* | 15 | 18 | -5 | 3 | 79* | 0.91 | nt | nt | AML12 tox ATP=-7
Cc1ccc(NC(=O)Cn2ccc(=O)[nH]c2=O)cc1 | -3 | 12 | 2 | -15 | -2 | nt | nt | nt | nt
CCCCCCCCn1c(N2CCN(c3cccc(Cl)c3)CC2)nc2c1c(=O)[nH]c(=O)n2C | 83* | 7 | 1 | 3 | -2 | 98* | -1.1 | nt | nt | AML12 tox ATP=16
O=C1/C(=C/c2ccc([N+](=O)[O-])cc2)CCC1C1CCCC1 (centres undefined) | 54* | 20 | 4 | 8 | 2 | 15 | -0.71 | nt | nt
COc1ccc(-c2csc(NC(=O)c3ccc(OCC(=O)N4CCOCC4)c(OC)c3)n2)cc1OC | 71* | -25 | -23 | 4 | -4 | 96* | 0.43 | nt | nt | AML12 tox ATP=25
O=C(Oc1ccc(C(=S)N2CCOCC2)cc1)c1ccccc1F | -1 | -9 | -3 | 3 | 2 | nt | nt | nt | nt
CCOc1ccc(N2CC(C(=O)Nc3ccc4c(c3)OCO4)CC2=O)cc1 (centres undefined) | 0 | -3 | 4 | 10 | 0 | nt | nt | nt | nt
CNCCCOc1ccc2c(c1)CCC2 | 7 | 1 | 5 | 3 | 0 | nt | nt | nt | nt
CCOC(=O)C1CCC(CN(Cc2ccccc2)S(=O)(=O)c2ccc([N+](=O)[O-])cc2)CC1 (centres undefined) | 59* | 10 | -2 | 9 | 5 | 82* | -0.46 | nt | nt | AML12 tox ATP=6

Screening results as filed in PubChem BioAssay.
